This note sets out measurements from ChEMBL document CHEMBL1255401, “Penicillin sulfone inhibitors of class D beta-lactamases” (Antimicrob Agents Chemother, 2010).

SMILES strings stand for the structures.

A short description of experiment [1]: Activity of Beta-lactamase OXA-1 expressed in Escherichia coli BL21 (DE3). The gist of the method:
(§1)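 OXA-1 from E. coli BL21(DE3) with pET 12a(+) blaOXA-1, IPTG-induced (0.2 mM), released with lysozyme/EDTA, purified by preparative isoelectric focusing. Continuous spectrophotometric hydrolysis assays of oxacillin, ampicillin, nitrocefin and cephaloridine at room temperature in 50 mM sodium phosphate with 20 mM bicarbonate, run in triplicate. Initial rates versus substrate concentration fitted to give kcat, Km and kcat/Km.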

A short description of experiment [2]: Ratio of Kcat to Km for Beta-lactamase OXA-1 expressed in Escherichia coli BL21 (DE3). The gist of the method: as §1
Experiment [3] is described as follows: Inhibition of Beta-lactamase OXA-17 expressed in Escherichia coli BL21 (DE3) by nitrocefin hydrolysis assay. The gist of the method:
(§2)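 Competition assay at room temperature in 50 mM sodium phosphate with 20 mM bicarbonate, run in triplicate. Enzyme at 11 nM, reporter substrate 50 μM nitrocefin, inhibitor at 4 μM to 9 mM depending on inhibitor and enzyme. Initial velocities taken immediately after mixing, 1/v plotted against [I] and fitted linearly. Ki obtained as y-intercept divided by slope.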

The nature of experiment [4]: Inhibition of Beta-lactamase OXA-24/40 expressed in Escherichia coli BL21 (DE3) by nitrocefin hydrolysis assay. The gist of the method: as §2
Experiment [5] in a line: Inhibition of Beta-lactamase OXA-14 expressed in Escherichia coli BL21 (DE3) by nitrocefin hydrolysis assay. The gist of the method:
as §2

The nature of experiment [6]: Inhibition of Beta-lactamase OXA-10 expressed in Escherichia coli BL21 (DE3) by nitrocefin hydrolysis assay. The gist of the method: as §2
A short description of experiment [7]: Inhibition of Beta-lactamase OXA-1 expressed in Escherichia coli BL21 (DE3) by nitrocefin hydrolysis assay. The gist of the method:
as §2

The next experiment relates to Escherichia coli. The experiment in a line: Antibacterial activity against Escherichia coli DH10B harboring RGN238 plasmid containing Beta-lactamase OXA-1 at 4 ug/ml in presence of increasing concentrations of piperacillin by broth agar dilution assay. The class given is functional. The gist of the method: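 Lysogeny broth agar dilution MIC on E. coli DH10B carrying plasmid RGN238 with blaOXA-1. Piperacillin tested at increasing concentrations with the inhibitor held at a constant 4 μg/ml. Plates inoculated by Steers replicator with 10 μl of a diluted overnight culture containing 10^4 CFU.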
For orientation: In agar dilution the substance is mixed into plates at graded concentrations.

In general, Km refers to the concentration of substrate that gives half-maximal velocity. What is called kcat is the number of substrate molecules converted per active site and unit of time at saturation. The term kcat/Km denotes the turnover number divided by the Michaelis constant. In the case of `Cc1onc(-c2ccccc2)c1C(=O)N[C@@H]1C(=O)N2[C@@H]1SC(C)(C)[C@@H]2C(=O)O`, in experiment [1], the Km was found to be 31 µM and the kcat was 577 s⁻¹. The kcat/Km in experiment [2] came out at 1.9e+07 M⁻¹ s⁻¹.
As a reminder, the Ki is the dissociation constant of the complex between target and ligand, obtained from inhibition or displacement. On to `O=C(O)[C@H]1/C(=C/CO)O[C@@H]2CC(=O)N21` [CLAVULANIC ACID], for which the Ki in experiment [3] is 45 µM; in experiment [4], 51 µM; in experiment [5] it was 19 µM; in experiment [6], 104 µM; in experiment [7] it was 195 µM.
In the case of `CC1(C)S[C@@H]2[C@H](NC(=O)[C@H](N)c3ccccc3)C(=O)N2[C@H]1C(=O)O`, in experiment [1], the Km was found to be 64 µM and the kcat is 357 s⁻¹. Further, in experiment [2], the kcat/Km came to 6e+06 M⁻¹ s⁻¹.
A word on the MIC: it is the lowest concentration that inhibits growth of the organism. On to `C[C@]1(COC(=O)Cc2ccc(O)c(O)c2)[C@H](C(=O)O)N2C(=O)/C(=C/c3ccccn3)[C@H]2S1(=O)=O`, for which the MIC in the experiment with Escherichia coli was found to be 128 µg/mL. The Ki came out at 0.2 µM in experiment [3]; 0.65 µM in experiment [4]; 1.4 µM in experiment [5]; 8 µM in experiment [6]; 0.7 µM in experiment [7].
Turning to `C[C@]1(Cn2ccnn2)[C@H](C(=O)O)N2C(=O)C[C@H]2S1(=O)=O` [TAZOBACTAM], the MIC with Escherichia coli worked out at 512 µg/mL. Besides, the Ki is 40 µM in experiment [3]; 271 µM in experiment [4]; 30 µM in experiment [5]; 170 µM in experiment [6]; 585 µM in experiment [7].
`CC(=O)OC[C@@]1(C)[C@H](C(=O)O)N2C(=O)/C(=C/c3ccccn3)[C@H]2S1(=O)=O`: the Ki in experiment [3] came out at 0.87 µM; in experiment [4], 2.4 µM; in experiment [5], 4 µM; in experiment [6] it was 17 µM; in experiment [7], 1.4 µM.
With `O=C(Cc1cccs1)N[C@@H]1C(=O)N2C(C(=O)O)=C(/C=C/c3ccc([N+](=O)[O-])cc3[N+](=O)[O-])CS[C@H]12`, in experiment [1], the Km was determined as 9 µM and the kcat is 94 s⁻¹. Moreover, the kcat/Km in experiment [2] is 1e+07 M⁻¹ s⁻¹.
For the compound `O=C(Cc1cccs1)N[C@@H]1C(=O)N2C(C(=O)[O-])=C(C[n+]3ccccc3)CS[C@H]12`, in experiment [1], the Km was 80 µM and the kcat worked out at 16 s⁻¹. The kcat/Km in experiment [2] was 210000 M⁻¹ s⁻¹.
